According to PMC7217742 (Addiction biology, 2019):

Experiments:
[1] = tested on: extracellular 5-HT in the nucleus accumbens; assay: In vivo microdialysis, 5-HT; parameters: species or system rat; conditions: i.v.
In short: (§1)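 Male Sprague-Dawley rats (300–400 g) were anesthetized with ketamine/xylazine (75/5 mg/kg i.p.) and fitted with a jugular catheter and a guide cannula aimed at the nucleus accumbens. After three stable baseline samples, they received two i.v. doses 60 min apart, the second threefold higher (0.1 then 0.3, or 1.0 then 3.0 mg/kg); controls received saline (1 ml/kg). Dialysate was collected every 20 min for 120 min. Probe placement was verified histologically. Data were expressed as % baseline and analysed by two-way ANOVA with Bonferroni tests.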

male Sprague-Dawley rats [2] = assay: Locomotor activity; assay type: in vivo, rat; conditions: i.v., lowest dose with increase, during microdialysis
In short: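 Ambulation and stereotypy were counted by photobeam breaks in the same rats during nucleus accumbens microdialysis. The rats received two sequential i.v. injections 60 min apart, the second threefold higher (0.1/0.3 or 1.0/3.0 mg/kg), or saline (1 ml/kg), and were monitored through the 120-min post-injection period.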

male Sprague-Dawley rats [3] = assay: Telemetric assessment of body temperature; assay type: in vivo, rat; conditions: s.c., telemetry, data not shown
In short: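 In telemetry-implanted rats adapted to the chambers and to s.c. injection, body temperature was sampled for 10 s each minute for 3 h and averaged across the session. Doses were 0.3–3.0 mg/kg or 3.0–30 mg/kg s.c., in non-systematic order, at most twice weekly. One-way ANOVA with Dunnett's test compared each dose with control.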

male Sprague-Dawley rats [4] = assay: Telemetric assessment of blood pressure; assay type: in vivo, rat; conditions: s.c.; for ED50 blood pressure: mean over 3-h session, halfway point 109.5 mm Hg, 95% CI given in text
[5] = tested on: extracellular dopamine in the nucleus accumbens; assay: In vivo microdialysis, dopamine; parameters: species or system rat; conditions: for dose producing a significant increase in extracellular dopamine: i.v., nucleus accumbens microdialysis, vs saline
In short: as §1

NET [6] = molecular target: NET (Rattus norvegicus, UniProt Q63380); assay: Inhibition of [3H]norepinephrine uptake in rat brain synaptosomes; assay type: biochemical
Chain of NET (Rattus norvegicus, UniProt Q63380) (Q63380 1-617): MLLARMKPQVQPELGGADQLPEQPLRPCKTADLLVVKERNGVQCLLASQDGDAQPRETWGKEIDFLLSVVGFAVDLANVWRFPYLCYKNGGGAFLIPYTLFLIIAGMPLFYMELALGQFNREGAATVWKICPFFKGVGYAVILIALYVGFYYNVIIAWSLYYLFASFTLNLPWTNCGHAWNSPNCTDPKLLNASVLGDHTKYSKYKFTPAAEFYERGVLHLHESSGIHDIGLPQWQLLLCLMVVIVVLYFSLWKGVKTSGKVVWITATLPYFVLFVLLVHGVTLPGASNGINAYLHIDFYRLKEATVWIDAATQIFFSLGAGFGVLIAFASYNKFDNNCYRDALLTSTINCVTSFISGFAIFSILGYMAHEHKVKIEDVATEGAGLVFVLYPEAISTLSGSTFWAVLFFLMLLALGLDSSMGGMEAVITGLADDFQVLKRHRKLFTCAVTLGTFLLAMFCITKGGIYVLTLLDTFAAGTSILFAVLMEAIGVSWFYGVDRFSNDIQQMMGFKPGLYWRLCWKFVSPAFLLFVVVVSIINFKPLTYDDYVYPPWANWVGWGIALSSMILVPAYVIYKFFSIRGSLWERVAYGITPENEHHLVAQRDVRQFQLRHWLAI

DAT [7] = molecular target: DAT (Rattus norvegicus, UniProt P23977); assay: Inhibition of [3H]dopamine uptake in rat brain synaptosomes; assay type: biochemical
Chain of DAT (Rattus norvegicus, UniProt P23977) (P23977 whole entry): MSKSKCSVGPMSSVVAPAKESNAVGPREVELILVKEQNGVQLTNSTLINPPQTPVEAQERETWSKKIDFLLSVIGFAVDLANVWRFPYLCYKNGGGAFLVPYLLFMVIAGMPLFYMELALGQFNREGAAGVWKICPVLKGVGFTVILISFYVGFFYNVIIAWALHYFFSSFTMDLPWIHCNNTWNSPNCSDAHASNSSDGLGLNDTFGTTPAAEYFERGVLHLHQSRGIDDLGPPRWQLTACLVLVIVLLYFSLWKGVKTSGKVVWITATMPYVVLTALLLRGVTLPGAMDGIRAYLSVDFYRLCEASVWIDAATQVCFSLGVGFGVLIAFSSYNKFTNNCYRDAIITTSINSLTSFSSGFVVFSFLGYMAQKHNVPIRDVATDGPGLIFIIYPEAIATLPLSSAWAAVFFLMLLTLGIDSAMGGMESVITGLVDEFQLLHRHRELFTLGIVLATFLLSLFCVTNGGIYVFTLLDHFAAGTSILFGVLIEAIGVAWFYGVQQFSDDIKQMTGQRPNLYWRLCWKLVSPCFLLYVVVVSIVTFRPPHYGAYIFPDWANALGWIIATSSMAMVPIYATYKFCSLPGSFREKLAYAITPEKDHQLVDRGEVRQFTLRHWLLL

male Sprague-Dawley rats [8] = assay: Intravenous self-administration; assay type: in vivo, rat; conditions: for acquisition of self-administration (rats showing clear evidence): FR1, 10 days, 2-h sessions; for i.v. dose supporting peak responding: dose-effect testing after training on the same enantiomer, discussion; for dose of peak (highest) responding in dose-effect testing: i.v., after acquisition, results section; for active nose-poke responding over 10 days of extinction: saline substituted for drug
In short: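 Rats on a reverse light cycle were catheterized in the jugular vein under ketamine/xylazine (80/9.6 mg/kg i.p.) and recovered for at least 7 days. Active nose-pokes (side counterbalanced) were reinforced on FR1 with an i.v. infusion, each followed by a 20-s timeout, in 2-h sessions. Acquisition ran at least 10 days at 0.03 or 0.3 mg/kg/inj. Three further doses were then given in non-systematic order, 3 days each, averaging days 2–3. Saline substitution for 10 days followed. Analysis used a linear mixed-effects model.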

NET [9] = conditions: range given for DAT and NET together; cited from earlier work
rats = conditions: progressive ratio schedule, rats trained with racemic MDPV; cited from earlier work
[10] = tested on: mice trained to discriminate cocaine from saline; conditions: cited from earlier work
DAT [11] = conditions: range given for DAT and NET together; cited from earlier work
[12] = uptake inhibition, rat brain synaptosomes

| Structure (SMILES) | dose increasing overall activity and stereotypy (male Sprague-Dawley rats [2]) | dose with significant increase in body temperature (male Sprague-Dawley rats [3]) | ED50 blood pressure (male Sprague-Dawley rats [4]) | dose producing a significant increase in extracellular dopamine [5] | acquisition of self-administration (rats showing clear evidence) (male Sprague-Dawley rats [8]; 0.03 mg/kg/injection i.v.) | i.v. dose supporting peak responding (male Sprague-Dawley rats [8]) | dose of peak (highest) responding in dose-effect testing (male Sprague-Dawley rats [8]) | active nose-poke responding over 10 days of extinction (male Sprague-Dawley rats [8]) | other results |
| --- | --- | --- | --- | --- | --- | --- | --- | --- | --- |
| CCCC(C(=O)c1ccccc1)N1CCCC1 (stereo not drawn) [R,S-α-PVP, α-pyrrolidinovalerophenone] | 0.3 mg/kg | – | – | – | – | – | – | – | change in extracellular levels of 5-HT [1]: no changes |
| CCC[C@H](C(=O)c1ccccc1)N1CCCC1 [R-α-PVP] | 3 mg/kg | 10 mg/kg | 5.85 mg/kg | 3 mg/kg | did not show evidence of acquisition | 0.3 mg/kg/inj | 0.3 mg/kg/injection | did not decrease significantly over days of extinction | fold difference in potency between enantiomers from calculated ED50 values (male Sprague-Dawley rats [4]; blood pressure and heart rate, R- vs S-α-PVP): 20 – 40 fold; times less potent than racemic α-PVP on blood pressure (male Sprague-Dawley rats [4]; from significant doses): approximately 10 times; size of dopamine increase relative to 0.3 mg/kg S-α-PVP ([5]; 3 mg/kg i.v., nucleus accumbens): less than half; times less potent than S-α-PVP at NET (NET [6]): 20 times; times less potent than S-α-PVP at DAT (DAT [7]; [12]): 40 times; acquisition of self-administration (rats showing clear evidence) (male Sprague-Dawley rats [8]; 0.3 mg/kg/injection i.v.): Six of the 8; times less potent than S-α-PVP (self-administration dose-effect determinations) (male Sprague-Dawley rats [8]; abstract): at least 30 times; fold less potent than racemic α-PVP (self-administration dose-effect function) (male Sprague-Dawley rats [8]; rightward shift of inverted U-shaped function): around 30 fold |
| CCC[C@@H](C(=O)c1ccc2c(c1)OCO2)N1CCCC1 [S-MDPV] | – | – | – | – | – | – | – | – | times more potent than R-MDPV in blocking uptake at NET (NET [9]): 50–100 times; times more potent than the R-isomer in self-administration (rats): about 50 times; times more potent than the R-isomer in substituting for cocaine [10]: about 100 times; times more potent than R-MDPV in blocking uptake at DAT (DAT [11]): 50–100 times |
| CCC[C@@H](C(=O)c1ccccc1)N1CCCC1 [S-α-PVP] | 0.1 mg/kg | 0.3 mg/kg | 0.29 mg/kg | 0.1 mg/kg | All 10 | ≤ 0.003 mg/kg/inj | 0.003 mg/kg/injection | decreased over the 10 days of extinction | times more potent than racemic on blood pressure (ED50) (male Sprague-Dawley rats [4]): approximately 2 times; times more potent than the racemate at NET (NET [6]): about 2 times; times more potent than cocaine in blocking uptake at DAT (DAT [7]; discussion): about 30 times; times more potent than the racemate at DAT (DAT [7]; [12]): about 2 times |
